From ChEMBL document CHEMBL1122688, “Antimycotic azoles. 7. Synthesis and antifungal properties of a series of novel triazol-3-ones” (1984) come the findings set out here.

One test concerns Cryptococcus neoformans. Kind of test: In vitro antifungal activity against Cryptococcus neoformans. Type of test: functional. In outline: (§1)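 Fungal growth-inhibition screen (Godefroi method) against dermatophytes, yeasts, moulds and other fungi. The value is the lowest concentration (µg/mL) giving total inhibition of growth, tested up to 100 µg/mL.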
In another test the test system is Candida albicans. The experiment in a line: In vitro antifungal activity against Candida albicans. Format: functional. The gist of the method:
as §1

Test [1] in a line: In vitro antifungal activity against Mucor sp. Format: functional. The gist of the method:
as §1

Another test concerns Sporothrix schenckii. Kind of test: In vitro antifungal activity against Sporothrix schenck ii. Format: functional. In outline:
as §1

Test [2] in a line: In vivo activity against microsporosis guinea pig, measured as the ratio of animals cured/animals infected (C/I) at dose 10 mg/kg; C/I = 2/4. Format: functional.
The subject of the next test is Trichophyton benhamiae. The experiment in a line: In vitro antifungal activity against Trichophyton mentagrophytes. Type of test: functional, Arthroderma benhamiae. In outline: as §1
A further test has as its system Phialophora verrucosa. Kind of test: In vitro antifungal activity against Phialophora verrucosa. Type of test: functional. In outline: as §1
The subject of the next test is Microsporum canis. Kind of test: In vitro antifungal activity against Microsporum canis. Type of test: functional. In outline: as §1
The test system of the next test is Trichophyton rubrum. Kind of test: In vitro antifungal activity against Trichophyton rubrum. Type of test: functional. The gist of the method:
as §1

A short description of test [3]: In vivo activity against vaginal candidoses in rats, measured as the ratio of animals cured/animals infected (C/I) at dose 2.5 mg/kg; C/I = 0/2. Format: functional.
The next test has as its system Candida tropicalis. The experiment in a line: In vitro antifungal activity against Candida tropicalis. Format: functional. The gist of the method:
as §1

A short description of test [4]: In vivo activity against microsporosis guinea pig, measured as the ratio of animals cured/animals infected (C/I) at dose 2.5 mg/kg; C/I = 0/2. Type of test: functional.
The test system of another test is Aspergillus fumigatus. The experiment in a line: In vitro antifungal activity against Aspergillus fumigatus. Format: functional. The gist of the method:
as §1

In another test the test system is Saprolegnia. Kind of test: In vitro antifungal activity against Saprolegnia sp. Type of test: functional. In outline:
as §1

A short description of test [5]: In vivo activity against microsporosis guinea pig, measured as the ratio of animals cured/animals infected (C/I) at dose 2.5 mg/kg; C/I = 1/6. Format: functional.
Test [6] can be described thus: In vivo activity against microsporosis guinea pig, measured as the ratio of animals cured/animals infected (C/I) at dose 10 mg/kg; C/I = 5/6. Type of test: functional.
A short description of test [7]: In vivo activity against vaginal candidoses in rats, measured as the ratio of animals cured/animals infected (C/I) at dose 2.5 mg/kg; C/I = 1/6. Type of test: functional.
Test [8] in a line: In vivo activity against microsporosis guinea pig, measured as the ratio of animals cured/animals infected (C/I) at dose 1.25 mg/kg; C/I = 0/6. Format: functional.
Test [9] can be described thus: In vivo activity against microsporosis guinea pig, measured as the ratio of animals cured/animals infected (C/I) at dose 10 mg/kg; C/I = 1/2. Format: functional.
Test [10] is described as follows: In vivo activity against microsporosis guinea pig, measured as the ratio of animals cured/animals infected (C/I) at dose 10 mg/kg; C/I = 2/6. Type of test: functional.
Test [11] can be described thus: In vivo activity against vaginal candidoses in rats, measured as the ratio of animals cured/animals infected (C/I) at dose 1.25 mg/kg; C/I = 6/6. Format: functional.
Test [12] in a line: In vivo activity against vaginal candidoses in rats, measured as the ratio of animals cured/animals infected (C/I) at dose 0.63 mg/kg; C/I = 4/11. Format: functional.
The nature of test [13]: In vivo activity against microsporosis guinea pig, measured as the ratio of animals cured/animals infected (C/I) at dose 2.5 mg/kg; C/I = 0/8. Format: functional.
Test [14] in a line: In vivo activity against microsporosis guinea pig, measured as the ratio of animals cured/animals infected (C/I) at dose 1.25 mg/kg; C/I = 0/8. Type of test: functional.
A short description of test [15]: In vivo activity against vaginal candidoses in rats, measured as the ratio of animals cured/animals infected (C/I) at dose 2.5 mg/kg; C/I = 6/6. Type of test: functional.
A short description of test [16]: In vivo activity against vaginal candidoses in rats, measured as the ratio of animals cured/animals infected (C/I) at dose 0.63 mg/kg; C/I = 4/12. Type of test: functional.
Another test concerns Rattus norvegicus. The experiment in a line: In vivo activity against vaginal candidoses in rats, measured as the ratio of animals cured/animals infected (C/I) at dose 1.25 mg/kg; C/I = 16/18. Type of test: functional.
The nature of test [17]: In vivo activity against vaginal candidoses in rats, measured as the ratio of animals cured/animals infected (C/I) at dose 2.5 mg/kg; C/I = 13/15. Format: functional.
Test [18] can be described thus: In vivo activity against microsporosis guinea pig, measured as the ratio of animals cured/animals infected (C/I) at dose 2.5 mg/kg; C/I = 3/10. Format: functional.
Test [19] in a line: In vivo activity against vaginal candidoses in rats, measured as the ratio of animals cured/animals infected (C/I) at dose 10 mg/kg; C/I = 10/12. Format: functional.
Test [20] is described as follows: In vivo activity against microsporosis guinea pig, measured as the ratio of animals cured/animals infected (C/I) at dose 10 mg/kg; C/I = 4/8. Format: functional.
The nature of test [21]: In vivo activity against vaginal candidoses in rats, measured as the ratio of animals cured/animals infected (C/I) at dose 2.5 mg/kg; C/I = 4/6. Format: functional.
Test [22] is described as follows: In vivo activity against vaginal candidoses in rats, measured as the ratio of animals cured/animals infected (C/I) at dose 1.25 mg/kg; C/I = 0/2. Format: functional.
The nature of test [23]: In vivo activity against vaginal candidoses in rats, measured as the ratio of animals cured/animals infected (C/I) at dose 10 mg/kg; C/I = 4/4. Format: functional.

In the case of `CC(C)n1ncn(-c2ccc(N3CCN(c4ccc(OC[C@@H]5COC(Cn6ccnc6)(c6ccc(Cl)cc6Cl)O5)cc4)CC3)cc2)c1=O` (stereo not given in full), the Inhibition in the test on Cryptococcus neoformans is greater than 100 µg/mL; with Candida albicans, 100 µg/mL; in test [1] it was greater than 100 µg/mL; in the test on Sporothrix schenckii, greater than 100 µg/mL; in the test with Trichophyton benhamiae, 100 µg/mL; with Phialophora verrucosa, greater than 100 µg/mL. In addition, the Inhibition with Microsporum canis was greater than 100 µg/mL; in the test on Trichophyton rubrum it was 100 µg/mL; in the test on Candida tropicalis, 100 µg/mL; in the test on Aspergillus fumigatus, greater than 100 µg/mL; in the test on Saprolegnia, greater than 100 µg/mL. Further, the results for the C/I ratio in test [2], in test [3] and in test [4] were 0.5, 0 and 0, respectively.

Regarding `Cc1nn(C(C)C)c(=O)n1-c1ccc(N2CCN(c3ccc(OC[C@@H]4COC(Cn5ccnc5)(c5ccc(Cl)cc5Cl)O4)cc3)CC2)cc1` (stereo not given in full), the Inhibition is greater than 100 µg/mL in the test with Cryptococcus neoformans; 100 µg/mL with Candida albicans; greater than 100 µg/mL in test [1]; greater than 100 µg/mL in the test on Sporothrix schenckii; 100 µg/mL with Trichophyton benhamiae; greater than 100 µg/mL in the test with Phialophora verrucosa. Also, the Inhibition in the test with Microsporum canis was greater than 100 µg/mL; in the test with Trichophyton rubrum, greater than 100 µg/mL; with Candida tropicalis, 1 µg/mL; with Aspergillus fumigatus, greater than 100 µg/mL; in the test with Saprolegnia, greater than 100 µg/mL. Besides, the C/I ratio was 1 in test [5], 0.833 in test [6], 1 in test [7] and 0 in test [8].

Regarding `CCC(C)n1ncn(-c2ccc(N3CCN(c4ccc(OC[C@@H]5COC(Cn6ccnc6)(c6ccc(Cl)cc6Cl)O5)cc4)CC3)cc2)c1=O` (stereo not given in full), the Inhibition in the test on Cryptococcus neoformans was 10 µg/mL; in the test with Candida albicans it was greater than 100 µg/mL; in [1], greater than 100 µg/mL; in the test on Sporothrix schenckii, greater than 100 µg/mL; in the test on Trichophyton benhamiae it was 1 µg/mL; with Phialophora verrucosa, 100 µg/mL. Also, the Inhibition is greater than 100 µg/mL in the test on Microsporum canis; 1 µg/mL with Trichophyton rubrum; 1 µg/mL in the test with Candida tropicalis; 100 µg/mL with Aspergillus fumigatus; greater than 100 µg/mL in the test on Saprolegnia. Also, in test [9], the C/I ratio is reported as 1.

`Cc1nn(CC(C)C)c(=O)n1-c1ccc(N2CCN(c3ccc(OC[C@@H]4COC(Cn5cncn5)(c5ccc(Cl)cc5Cl)O4)cc3)CC2)cc1` (stereo not given in full): the Inhibition in the test on Cryptococcus neoformans was 100 µg/mL; with Candida albicans, 100 µg/mL; in [1], greater than 100 µg/mL; in the test on Sporothrix schenckii it was greater than 100 µg/mL; in the test on Trichophyton benhamiae, 10 µg/mL; with Phialophora verrucosa, greater than 100 µg/mL. Besides, the Inhibition in the test on Microsporum canis is greater than 100 µg/mL; in the test with Trichophyton rubrum, greater than 100 µg/mL; in the test with Candida tropicalis, 1 µg/mL; with Aspergillus fumigatus it was greater than 100 µg/mL; with Saprolegnia, greater than 100 µg/mL. Besides, the C/I ratio in test [10] amounted to 0.333; in test [11] it was 1; in test [12], 0.364; in test [13] it was 0; in test [14], 0; in test [15], 1.

`CC(C)CCn1ncn(-c2ccc(N3CCN(c4ccc(OC[C@@H]5COC(Cn6cncn6)(c6ccc(Cl)cc6Cl)O5)cc4)CC3)cc2)c1=O` (stereo not given in full): the Inhibition was greater than 100 µg/mL in the test on Cryptococcus neoformans; 100 µg/mL with Candida albicans; greater than 100 µg/mL in [1]; greater than 100 µg/mL with Sporothrix schenckii; 100 µg/mL in the test with Trichophyton benhamiae; greater than 100 µg/mL in the test with Phialophora verrucosa. The Inhibition in the test with Microsporum canis, in the test with Trichophyton rubrum, in the test on Candida tropicalis, in the test on Aspergillus fumigatus and with Saprolegnia was greater than 100 µg/mL each time. For the same compound, the C/I ratio in test [3] amounted to 0; in test [9], 1.

`CCn1ncn(-c2ccc(N3CCN(c4ccc(OC[C@@H]5COC(Cn6cncn6)(c6ccc(Cl)cc6Cl)O5)cc4)CC3)cc2)c1=O` (stereo not given in full): the Inhibition in the test with Cryptococcus neoformans was 10 µg/mL; in the test on Candida albicans, 100 µg/mL; in test [1], greater than 100 µg/mL; with Sporothrix schenckii it was greater than 100 µg/mL; in the test on Trichophyton benhamiae it was 1 µg/mL; with Phialophora verrucosa it was greater than 100 µg/mL. For the same compound, the Inhibition is greater than 100 µg/mL in the test on Microsporum canis; 1 µg/mL in the test on Trichophyton rubrum; 1 µg/mL with Candida tropicalis; greater than 100 µg/mL in the test on Aspergillus fumigatus; greater than 100 µg/mL in the test with Saprolegnia. Moreover, the C/I ratio was determined as 4 in [16]; 16 with Rattus norvegicus; 0.867 in [17]; 0.3 in [18]; 0.833 in test [19]; 0.5 in [20]. Moreover, the C/I ratio in [14] is recorded as 0.

Take `CCCCn1ncn(-c2ccc(N3CCN(c4ccc(OC[C@@H]5COC(Cn6ccnc6)(c6ccc(Cl)cc6Cl)O5)cc4)CC3)cc2)c1=O` (stereo not given in full): the Inhibition in the test on Cryptococcus neoformans is greater than 100 µg/mL; in the test on Candida albicans, 100 µg/mL; in [1], greater than 100 µg/mL; in the test with Sporothrix schenckii, greater than 100 µg/mL; with Trichophyton benhamiae it was 100 µg/mL; in the test on Phialophora verrucosa, greater than 100 µg/mL. The Inhibition is greater than 100 µg/mL in the test with Microsporum canis; 10 µg/mL with Trichophyton rubrum; 100 µg/mL in the test on Candida tropicalis; greater than 100 µg/mL in the test with Aspergillus fumigatus; greater than 100 µg/mL in the test on Saprolegnia. For the same compound, the C/I ratio was found to be 4 in test [21] and 0 in test [22].

On to `CCCn1ncn(-c2ccc(N3CCN(c4ccc(OC[C@@H]5COC(Cn6ccnc6)(c6ccc(Cl)cc6Cl)O5)cc4)CC3)cc2)c1=O` (stereo not given in full), for which the Inhibition was greater than 100 µg/mL in the test on Cryptococcus neoformans; greater than 100 µg/mL with Candida albicans; greater than 100 µg/mL in [1]; greater than 100 µg/mL with Sporothrix schenckii; 100 µg/mL in the test on Trichophyton benhamiae; greater than 100 µg/mL in the test on Phialophora verrucosa. The Inhibition is greater than 100 µg/mL with Microsporum canis; 100 µg/mL in the test on Trichophyton rubrum; greater than 100 µg/mL in the test with Candida tropicalis; greater than 100 µg/mL in the test with Aspergillus fumigatus; greater than 100 µg/mL in the test with Saprolegnia. For the same compound, the C/I ratio in test [23] amounted to 1; in test [3] it was 0.
